In paper PMC3728915 (Chemical science (Royal Society of Chemistry : 2010), 2013):

How the values were obtained:
[1] = test system: U-937, HeLa, H460, 786-O, and MCF-7; experiment: 72-hour cytotoxicity across five human cell lines; assay type: cell-based; settings: MTS and SRB cytotoxicity assays
Outline: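 Cells were treated with test compound for 72 h. U-937 cells were read by MTS reduction. HeLa, H460, 786-O and MCF-7 cells were read by sulforhodamine B staining. IC50 values are given in nM as the mean with standard deviation, n ≥ 3.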

[2] = test system: U-937 and HeLa human cancer cell lines; experiment: Anticancer activity screen, cell line not given; assay type: cell-based
Outline: (§1)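 Human cancer cells were exposed continuously to test compound for 72 h. Viability was read by MTS for U-937 cells and by sulforhodamine B staining for HeLa cells. IC50 values are given in nM as the mean of at least three determinations with standard deviation.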

U-937 cells = experiment: Annexin V-FITC / propidium iodide apoptosis analysis; assay type: cell-based, human; settings: 24 hours, U-937, 100-times the 72-hour IC50 values
[3] = test system: U-937 (hystiocytic lymphoma); experiment: 72-hour MTS cytotoxicity assay in U-937 cells; assay type: cell-based, human; settings: read-out: IC50 (U-937), 72-hour exposure
Outline: as §1

[4] = test system: HeLa (cervical carcinoma); experiment: 72-hour SRB cytotoxicity assay in HeLa cells; assay type: cell-based, human; settings: read-out: IC50 (HeLa), 72-hour exposure
Outline: as §1

`CN1C(=O)[C@@]23C[C@]4([C@]56C[C@@]78SS[C@@](CO)(C(=O)N7[C@H]5Nc5ccccc56)N(C)C8=O)c5ccccc5N[C@@H]4N2C(=O)[C@]1(CO)SS3` [Compound 4, (+)-chaetocin A] was tested, and the “IC50 / potency range (in words)” value [1] was “subnanomolar”.
In the case of `CN1C(=O)C(=O)N2C(=C[C@]3(c4c[nH]c5ccccc45)c4ccccc4N[C@H]23)C1=O` [Compound 52, (+)-Gliocladin C], the “anticancer activity (in words)” value ([2]; 72-hour exposure, U-937 and HeLa) is reported as “complete loss of biological activity”.
For (+)-chaetocin C [Compound 5], the “IC50 / potency range (in words)” value [1] was “subnanomolar” and the “induction of apoptotic cell death” value (U-937 cells) was “induce caspase-dependent apoptotic cell death”.
With (+)-gliocladin B [Compound 7] the IC50 ([2]; anticancer activity, cell line not specified) was > 10000 nM.
“(+)-12,12'-dideoxyverticillin A [Compound 3]” showed an IC50 [3] of 15.5 nM and an IC50 [4] of 7.2 nM.
